Results on six compounds are retold here after ChEMBL document CHEMBL4325852, “Design, synthesis, and discovery of ocotillol-type amide derivatives as orally available modulators of P-glycoprotein-mediated multidrug resistance” (Eur J Med Chem, 2019).

A short description of data set [1]: Cell cycle arrest in human KBV cells assessed as accumulation at S phase at 10 uM after 24 hrs by propidium iodide staining based flow cytometry (reference value: 10.03 +/- 0.75%). The class given is ADME. In a few lines:
(§1)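 KBV cells (grown in DMEM with 10% fetal calf serum and penicillin/streptomycin, with 10 nM paclitaxel added to maintain resistance) seeded at 3×10^5 per well and cultured 24 h. Test compound added, with or without paclitaxel 0.1 μM, for 24 h. Cells fixed in 70% ethanol overnight at –20 °C, stained 30 min with PI plus RNase A, and analysed by flow cytometry; mean ± SD, n = 3.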

A short description of data set [2]: Toxicity in Balb/c nude mouse xenografted with human KBV cells assessed as body weight at 10 mg/kg, po via gavage for 2 weeks cotreated with 30 mg/kg, ip paclitaxel (reference value: 19.84 to 20.62 g). The conditions noted are these: in vivo, 336 h. Type of data set: organism-based. On the technique in general: In xenograft studies the graft and the host belong to different species.

For data set [3], the target named is T1, ATP-dependent translocase ABCB1 (Homo sapiens, UniProt P08183). Nature of the data set: Stimulation of P-gp ATPase activity (unknown origin) assessed as increase in ATP consumption preincubated for 5 mins followed by Mg-ATP addition measured after 40 mins by ATP-Glo luminescence assay relative to control.
T1 sequence (P08183 whole entry): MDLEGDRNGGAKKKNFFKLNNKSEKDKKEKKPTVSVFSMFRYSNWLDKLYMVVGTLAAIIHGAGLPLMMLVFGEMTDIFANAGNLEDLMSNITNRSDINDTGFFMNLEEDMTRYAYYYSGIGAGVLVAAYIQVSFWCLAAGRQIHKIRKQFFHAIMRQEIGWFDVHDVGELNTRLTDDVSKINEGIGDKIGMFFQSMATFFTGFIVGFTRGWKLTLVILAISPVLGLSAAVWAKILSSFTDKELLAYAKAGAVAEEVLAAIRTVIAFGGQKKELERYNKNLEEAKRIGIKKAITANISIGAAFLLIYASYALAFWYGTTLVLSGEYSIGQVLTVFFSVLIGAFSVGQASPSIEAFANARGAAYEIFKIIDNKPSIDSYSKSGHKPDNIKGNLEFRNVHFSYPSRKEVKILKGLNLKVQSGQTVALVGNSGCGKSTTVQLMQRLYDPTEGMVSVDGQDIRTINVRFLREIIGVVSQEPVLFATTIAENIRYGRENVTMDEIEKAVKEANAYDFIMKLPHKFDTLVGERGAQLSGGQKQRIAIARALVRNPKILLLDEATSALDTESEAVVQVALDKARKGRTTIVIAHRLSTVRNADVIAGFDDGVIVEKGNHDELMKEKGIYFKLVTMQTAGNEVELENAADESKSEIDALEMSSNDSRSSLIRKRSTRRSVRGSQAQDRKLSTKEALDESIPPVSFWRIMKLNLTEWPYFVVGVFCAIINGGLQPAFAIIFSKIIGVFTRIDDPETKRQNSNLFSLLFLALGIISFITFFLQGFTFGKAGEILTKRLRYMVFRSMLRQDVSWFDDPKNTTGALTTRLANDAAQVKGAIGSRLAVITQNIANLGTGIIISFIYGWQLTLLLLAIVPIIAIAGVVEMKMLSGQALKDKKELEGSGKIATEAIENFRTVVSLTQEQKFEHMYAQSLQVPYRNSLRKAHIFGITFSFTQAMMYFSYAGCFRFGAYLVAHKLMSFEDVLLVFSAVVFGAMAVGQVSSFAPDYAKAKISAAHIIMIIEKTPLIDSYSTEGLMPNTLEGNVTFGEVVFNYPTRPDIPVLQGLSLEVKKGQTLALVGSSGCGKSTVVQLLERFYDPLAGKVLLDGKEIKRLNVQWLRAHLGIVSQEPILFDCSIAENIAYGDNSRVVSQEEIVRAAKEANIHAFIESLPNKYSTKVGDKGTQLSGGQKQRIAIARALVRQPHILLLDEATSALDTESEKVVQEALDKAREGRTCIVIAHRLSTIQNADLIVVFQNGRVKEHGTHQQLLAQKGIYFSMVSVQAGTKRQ
The target of data set [4] is P-gp (ABCB1) ATPase (Homo sapiens, UniProt P08183). Nature of the data set: Stimulation of P-gp ATPase activity (unknown origin) at 0.5 mM preincubated for 5 mins followed by Mg-ATP addition measured after 40 mins by ATP-Glo luminescence assay relative to control. Conditions: read-out: FC.
Chain of P-gp (ABCB1) ATPase (P08183 whole entry): as above
Data set [5] concerns the target T1, ATP-dependent translocase ABCB1. Put plainly: Inhibition of P-gp-mediated Rh-123 efflux in human KBV cells assessed as Rh-123 accumulation preincubated for 2 hrs followed by Rh-123 addition measured after 30 mins by flow cytometry. The class given is cell-based. The conditions noted are these: 0.5 h. In a few lines: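 KBV cells treated with or without compound for 2 h at the indicated concentrations, then loaded with 10 μM Rhodamine123 for 30 min. Cells harvested, washed three times in PBS and analysed by flow cytometry.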

Data set [6] is described as follows: Cell cycle arrest in human KBV cells assessed as accumulation at sub-G1 phase at 10 uM after 24 hrs by propidium iodide staining based flow cytometry (reference value: 2.21 +/- 1.02%). Type of data set: ADME. In a few lines: as §1
On the technique in general: In flow cytometry, cells or beads pass a laser one at a time.

Data set [7] is described as follows: Cell cycle arrest in human KBV cells assessed as accumulation at G2/M phase at 10 uM after 24 hrs by propidium iodide staining based flow cytometry (reference value: 19.62 +/- 1.54%). Type of data set: ADME. In a few lines:
as §1

Data set [8] is described as follows: Potentiation of paclitaxel-induced antitumor activity against human KBV cells xenografted in Balb/c nude mouse assessed as tumor growth inhibition at 10 mg/kg, po via gavage for 2 weeks cotreated with 30 mg/kg, ip paclitaxel (reference value: 17.9%). The class given is functional.
The target in data set [9] is T1, ATP-dependent translocase ABCB1. Put plainly: Reversal of P-gp-mediated multidrug resistance in human KBV cells assessed as potentiation of paclitaxel-induced cytotoxicity by measuring decrease in paclitaxel IC50 at 5 uM after 72 hrs by MTT assay relative to paclitaxel alone. Type of data set: cell-based. (Formazan colour is commonly taken as a measure of viable cells.)

For data set [10] the target is unchanged. Put plainly: Reversal of P-gp-mediated multidrug resistance in human KBV cells assessed as potentiation of paclitaxel-induced cytotoxicity by measuring cell survival at 10 uM after 72 hrs by MTT assay (reference value: 104 +/- 8%). The class given is cell-based.
For data set [11] the target is unchanged. Nature of the data set: Reversal of P-gp-mediated multidrug resistance in human KBV cells assessed as potentiation of paclitaxel-induced cytotoxicity by measuring cell survival at 5 uM after 72 hrs by MTT assay (reference value: 104 +/- 8%). Type of data set: cell-based.
The target is the same in data set [12]. Put plainly: Reversal of P-gp-mediated multidrug resistance in human KBV cells assessed as potentiation of paclitaxel-induced cell cycle arrest by measuring accumulation at sub-G1 phase at 5 uM after 24 hrs by propidium iodide staining based flow cytometry (reference value: 2.29 +/- 0.39%). In a few lines:
as §1

Data set [13] can be described thus: Toxicity in Balb/c nude mouse xenografted with human KBV cells assessed as body weight at 10 mg/kg, po via gavage for 2 weeks (reference value: 19.84 to 20.62 g). Type of data set: organism-based. Conditions: in vivo, 336 h.
Data set [14] in a line: Cytotoxicity against human KBV cells xenografted in Balb/c nude mouse assessed as tumor growth inhibition at 10 mg/kg, po via gavage for 2 weeks relative to control. The class given is organism-based. The conditions noted are these: in vivo, 336 h.
The target in data set [15] is T1, ATP-dependent translocase ABCB1. Put plainly: Reversal of P-gp-mediated multidrug resistance in human KBV cells assessed as potentiation of paclitaxel-induced cell cycle arrest by measuring accumulation at S phase at 5 uM after 24 hrs by propidium iodide staining based flow cytometry (reference value: 12.54 +/- 4.01%). In a few lines: as §1
A short description of data set [16]: Cytotoxicity against human KBV cells assessed as cell survival at 10 uM after 72 hrs by MTT assay relative to control. The class given is cell-based. The conditions noted are these: read-out: Survival. In a few lines: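 KBV (Pgp-overexpressing MDR line) grown in DMEM/10% FCS, kept in 10 nM paclitaxel; seeded, compound (DMSO stock) added next day, 72 h; MTT 2 h, formazan in DMSO, A570 gives survival vs DMSO solvent control; n = 1-3 independent experiments, mean ± SD.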

A short description of data set [17]: Cell cycle arrest in human KBV cells assessed as accumulation at G0/G1 phase at 10 uM after 24 hrs by propidium iodide staining based flow cytometry (reference value: 70.35 +/- 0.79%). The class given is ADME. In outline: as §1
The target of data set [18] is T1, ATP-dependent translocase ABCB1. Nature of the data set: Reversal of P-gp-mediated multidrug resistance in human KBV cells assessed as potentiation of paclitaxel-induced cytotoxicity by measuring decrease in paclitaxel IC50 at 10 uM after 72 hrs by MTT assay relative to paclitaxel alone. Type of data set: cell-based.
Data set [19] has the same target. Put plainly: Reversal of P-gp-mediated multidrug resistance in human KBV cells assessed as potentiation of paclitaxel-induced cell cycle arrest by measuring accumulation at G0/G1 phase at 5 uM after 24 hrs by propidium iodide staining based flow cytometry (reference value: 71.11 +/- 2%). In a few lines: as §1
For data set [20], the species on record is Homo sapiens. Put plainly: Downregulation of P-gp protein expression in human KBV cells by western blot analysis. The class given is functional, cell-based.
In data set [21] the target is T1, ATP-dependent translocase ABCB1. Put plainly: Reversal of P-gp-mediated multidrug resistance in human KBV cells assessed as potentiation of paclitaxel-induced cell cycle arrest by measuring accumulation at G2/M phase at 5 uM after 24 hrs by propidium iodide staining based flow cytometry (reference value: 16.35 +/- 2.02%). In outline:
as §1

Broadly, the TGI is how far tumour growth fell short of that in controls.

Calls of active or inactive are those of the source. The calls are words filed in the database; no cut-off is given here.

Consider `CC(C)(C)OC(=O)NCCCCCC(=O)N[C@H]1CC[C@]2(C)[C@H]3C[C@@H](O)[C@@H]4[C@@H]([C@]5(C)CC[C@H](C(C)(C)O)O5)CC[C@@]4(C)[C@]3(C)CC[C@H]2C1(C)C`, for which the Activity in data set [1] is 9.22%; in [2], 15.98 g; in data set [3], “Dose-dependent effect”; in data set [6], 2.35%; in data set [7], 17.49%; in data set [12] it was 43.12%. The Activity is given as 21.85 g in data set [13]; 16.05% in [15]; 73.29% in data set [17]; 44.52% in data set [19]; 39.43% in data set [21]. In addition, in data set [4], the fold induction at 40 min, 500 µM was 6.03. Besides, the “inhibition (INH)” value in [5] is reported as “Dose-dependent effect”. The inhibition of tumour growth (TGI) in data set [8] was found to be 53.73%; in data set [14], 10.45%. The “fold change (FC)” value in data set [9] worked out at 27.97; in data set [18], 47.85. Moreover, the Survival in data set [10] was determined as 34%; in data set [11] it was 46%. Besides, the viability at 72 h, 10 µM in data set [16] was found to be 128%. In addition, in data set [20], the result was inactive.
Take `COc1ccc(CCN(C)CCCC(C#N)(c2ccc(OC)c(OC)c2)C(C)C)cc1OC` (stereo not given): the Activity in data set [1] is 9.99%; in [6], 2.25%; in data set [7], 21.92%; in data set [17] it was 68.09%. Besides, the Survival in data set [10] came out at 43%.
With `CC(C)(O)[C@H]1CC[C@@](C)([C@H]2CC[C@]3(C)[C@@H]2[C@H](O)C[C@@H]2[C@@]4(C)CC[C@H](N)C(C)(C)[C@@H]4CC[C@]23C)O1`, the results for the “fold change (FC)” value in data set [9] and in data set [18] were 10 and 28.11, respectively. Further, the Survival in data set [10] is reported as 43%; in data set [11] it was 72%. Further, in [16], the viability at 72 h, 10 µM came out at 125%.
Take `CC(C)(C)OC(=O)Nc1ccc(C(=O)N[C@H]2CC[C@]3(C)[C@H]4C[C@@H](O)[C@@H]5[C@@H]([C@]6(C)CC[C@H](C(C)(C)O)O6)CC[C@@]5(C)[C@]4(C)CC[C@H]3C2(C)C)cc1`: the Survival in data set [10] is given as 46%; in [11], 54%. In addition, the viability at 72 h, 10 µM in [16] is 77%.
Taken in the same sequence, the figures for `CC(C)(O)[C@@H]1CC[C@@](C)([C@H]2CC[C@]3(C)[C@@H]2[C@H](O)C[C@@H]2[C@@]4(C)CC[C@H](NC(=O)CCCCCCCN)C(C)(C)[C@@H]4CC[C@]23C)O1` were 76%, 118% and 118%.
Regarding `CC(C)(O)[C@H]1CC[C@@](C)([C@H]2CC[C@]3(C)[C@@H]2[C@H](O)C[C@@H]2[C@@]4(C)CC[C@H](NC(=O)c5cccnc5)C(C)(C)[C@@H]4CC[C@]23C)O1`, the Survival in data set [10] amounted to 49%; in [11], 55%. Moreover, the viability at 72 h, 10 µM in data set [16] was determined as 87%.
